In ChEMBL document CHEMBL1126849, “Synthesis of A-ring fluorinated derivatives of (17 alpha,20E/Z)-[125I]iodovinylestradiols: effect on receptor binding and receptor-mediated target tissue uptake” (J Med Chem, 1993) one finds RBA data, which are given here for 15 compounds.

Molecules are shown by their SMILES.

The first assay deals with T1, Estrogen receptor (Mus musculus) (UniProt O08537+P19785). Description: Relative binding affinity (RBA) for murine cytoplasmic estrogen receptor at 4C for 2 hr. The assay is classed as protein assay. A digest of the protocol: (§1)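 Murine uterine cytoplasmic extract incubated 2 h at 4 °C or at 25 °C with 20 nM [3H]estradiol and competitors at 2 nM–20 μM. RBA is taken as 100 × the ratio of competitor to unlabeled estradiol concentration needed for 50% competition of specific [3H]estradiol binding.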
T1 sequence (O08537 whole entry, looked up): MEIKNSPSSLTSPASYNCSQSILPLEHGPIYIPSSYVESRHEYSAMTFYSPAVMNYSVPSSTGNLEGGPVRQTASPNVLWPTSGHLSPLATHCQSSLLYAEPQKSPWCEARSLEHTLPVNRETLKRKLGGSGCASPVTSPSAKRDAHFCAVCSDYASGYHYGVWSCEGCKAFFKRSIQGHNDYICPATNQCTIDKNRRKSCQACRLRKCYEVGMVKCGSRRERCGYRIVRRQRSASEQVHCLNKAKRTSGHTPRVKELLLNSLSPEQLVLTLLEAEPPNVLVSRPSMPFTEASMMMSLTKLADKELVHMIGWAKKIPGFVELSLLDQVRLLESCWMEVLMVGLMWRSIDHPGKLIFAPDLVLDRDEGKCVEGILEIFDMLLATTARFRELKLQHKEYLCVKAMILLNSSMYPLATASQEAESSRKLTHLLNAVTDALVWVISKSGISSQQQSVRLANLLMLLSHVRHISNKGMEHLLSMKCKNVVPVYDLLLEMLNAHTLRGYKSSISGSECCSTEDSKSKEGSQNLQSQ
T1 sequence (P19785 whole entry, looked up): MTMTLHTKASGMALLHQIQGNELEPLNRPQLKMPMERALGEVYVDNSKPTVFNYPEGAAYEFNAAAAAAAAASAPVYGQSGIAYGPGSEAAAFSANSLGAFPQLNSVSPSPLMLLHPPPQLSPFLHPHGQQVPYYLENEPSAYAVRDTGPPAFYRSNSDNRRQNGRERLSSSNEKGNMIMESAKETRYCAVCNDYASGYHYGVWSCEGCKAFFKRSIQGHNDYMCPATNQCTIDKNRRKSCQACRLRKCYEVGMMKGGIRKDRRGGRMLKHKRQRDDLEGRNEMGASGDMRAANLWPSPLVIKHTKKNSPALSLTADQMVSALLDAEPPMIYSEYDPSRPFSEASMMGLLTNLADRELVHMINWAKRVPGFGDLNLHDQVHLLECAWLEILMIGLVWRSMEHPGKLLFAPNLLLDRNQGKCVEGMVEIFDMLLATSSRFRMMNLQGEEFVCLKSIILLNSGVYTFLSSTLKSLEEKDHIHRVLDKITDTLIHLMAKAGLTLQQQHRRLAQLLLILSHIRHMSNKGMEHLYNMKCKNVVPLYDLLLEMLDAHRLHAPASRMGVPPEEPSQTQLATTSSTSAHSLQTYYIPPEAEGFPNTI
For the compound `C#C[C@]1(O)CC[C@H]2[C@@H]3CCc4c(ccc(O)c4F)[C@H]3CC[C@@]21C`, the RBA amounted to 80.

In another assay the target is T1, Estrogen receptor (Mus musculus). Description: Relative binding affinity (RBA) for murine cytoplasmic estrogen receptor at 25 degree C for 2 hr. The assay is classed as protein assay. A digest of the protocol: as §1
Regarding `C#C[C@]1(O)CC[C@H]2[C@@H]3CCc4c(ccc(O)c4F)[C@H]3CC[C@@]21C`, the RBA was 166.

The target is the same in another assay. Description: Relative binding affinity (RBA) for murine cytoplasmic estrogen receptor at 4C for 18 hr. The assay is classed as protein assay. A digest of the protocol:
(§2)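 Competitive binding on murine uterine cytoplasmic extract with 20 nM [3H]estradiol and competitor steroids at 2 nM–20 μM, incubated 18 h at 0–4 °C. RBA = 100 × ratio of […] concentration giving 50% competition for specific binding. Mean of three experiments with SD.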
`C#C[C@]1(O)CC[C@H]2[C@@H]3CCc4c(ccc(O)c4F)[C@H]3CC[C@@]21C` showed an RBA of 119.

A further assay has the same target. Description: Relative binding affinity (RBA) against murine cytoplasmic estrogen receptor incubated at 0-4 degree Celsius for 18 hours. The assay is classed as protein assay. The gist of the method: as §2
With `C=C[C@]1(O)CC[C@H]2[C@@H]3[C@H](C)Cc4cc(O)c(F)cc4[C@H]3CC[C@@]21C`, the RBA came to 33.3.

For the compound `C[C@@H]1Cc2cc(O)ccc2[C@H]2CC[C@@]3(C)[C@@H](CC[C@@]3(O)/C=C/I)[C@H]12`, the RBA came out at 43.2.

Regarding `C[C@]12CC[C@@H]3c4ccc(O)cc4CC[C@H]3[C@@H]1CC[C@@]2(O)/C=C/I`, the RBA amounted to 39.7.

`C=C[C@]1(O)CC[C@H]2[C@@H]3CCc4cc(O)c(F)cc4[C@H]3[C@@H](OC)C[C@@]21C` displayed an RBA of 15.9.

The compound `C=C[C@]1(O)CC[C@H]2[C@@H]3[C@H](C)Cc4c(ccc(O)c4F)[C@H]3CC[C@@]21C` had an RBA of 62.4.

With `C=C[C@]1(O)CC[C@H]2[C@@H]3[C@H](C)Cc4cc(O)ccc4[C@H]3CC[C@@]21C`, the RBA came out at 73.1.

As for `CO[C@H]1C[C@@]2(C)[C@@H](CC[C@@]2(O)/C=C/I)[C@@H]2CCc3cc(O)ccc3[C@H]21`, the RBA was 27.7.

In the case of `CO[C@H]1C[C@@]2(C)[C@@H](CC[C@@]2(O)/C=C\I)[C@@H]2CCc3cc(O)ccc3[C@H]21`, the RBA came out at 32.

`C=C[C@]1(O)CC[C@H]2[C@@H]3CCc4cc(O)ccc4[C@H]3[C@@H](OC)C[C@@]21C` showed an RBA of 15.3.

Consider `C=C[C@]1(O)CC[C@H]2[C@@H]3CCc4cc(O)c(F)cc4[C@H]3CC[C@@]21C`, for which the RBA is 64.3.

In turn, `C=C[C@]1(O)CC[C@H]2[C@@H]3CCc4c(ccc(O)c4F)[C@H]3CC[C@@]21C` displayed an RBA of 119.

`C[C@@H]1Cc2cc(O)ccc2[C@H]2CC[C@@]3(C)[C@@H](CC[C@@]3(O)/C=C\I)[C@H]12` yielded an RBA of 44.9.

Consider `C=C[C@]1(O)CC[C@H]2[C@@H]3CCc4c(ccc(O)c4F)[C@H]3[C@@H](OC)C[C@@]21C`, for which the RBA was 16.7.

As for `C[C@]12CC[C@@H]3c4ccc(O)cc4CC[C@H]3[C@@H]1CC[C@@]2(O)/C=C\I`, the RBA turned out to be 46.7.
